Assay results pooled from the literature.
Protocols differ between the studies behind these lines.
EIF2AK4 S808G: eIF-2-alpha kinase GCN2 (EIF2AK4, Homo sapiens, UniProt Q9P2K8, S808G)
EIF2AK4 S808G C-terminal kinase domain: eIF-2-alpha kinase GCN2, C-terminal kinase domain (EIF2AK4, Homo sapiens, UniProt Q9P2K8, S808G)

For `N[C@@H]1CCN(c2nccc(-c3cnn4ncccc34)n2)C1`, the remaining binding was 100% (EIF2AK4 S808G; binding; 1 µM).
The remaining binding of `O=C(NCC1CCOCC1)c1n[nH]cc1NC(=O)c1c(F)cccc1F` is reported as 100% (EIF2AK4 S808G C-terminal kinase domain; binding, competition with immobilised ligand; 1 µM).
`O=C(NS(=O)(=O)c1ccc(NCC2CCOCC2)c([N+](=O)[O-])c1)c1ccc(N2CCN(Cc3ccc(C(F)(F)F)cc3-c3ccc(Cl)cc3)CC2)cc1Oc1cnc2[nH]ccc2c1` gave a remaining binding of 85% (EIF2AK4 S808G C-terminal kinase domain; cell-free assay, competition with immobilised ligand; 1 µM).
With `COc1cnc(Nc2cccc(S(N)(=O)=O)c2)nc1N1CCN(c2ccccc2)CC1` the remaining binding was 95% (EIF2AK4 S808G C-terminal kinase domain; binding, competition with immobilised ligand; 1 µM).
`CCCCN(CCCC)C(=O)CN1C[C@@H](c2cc(OC)c3c(c2)OCO3)[C@H](C(=O)O)[C@H]1CC(C)(C)CCC` gave a remaining binding of 100% (EIF2AK4 S808G C-terminal kinase domain; cell-free assay, competition with immobilised ligand; 1 µM).
For `Cc1cnn2ncc(-c3ccnc(N(C)C)n3)c2c1`, the remaining binding was 96% (EIF2AK4 S808G; binding; 1 µM).
With `C[C@@H](c1cccc(C#N)c1)n1cc(Cl)cc(C(N)=O)c1=N` the remaining binding was 50% (EIF2AK4 S808G C-terminal kinase domain; cell-free assay, competition with immobilised ligand; 1 µM).
For `CN1CCN(c2ccc(Nc3nccc(-c4ccccc4)n3)cc2C(F)(F)F)CC1`, the remaining binding was 0.2% (EIF2AK4 S808G; binding; 10 µM).
`c1cncc(-c2cccc(Nc3nccc(NC4CCCCC4)n3)c2)c1` has a remaining binding of 100% (EIF2AK4 S808G C-terminal kinase domain; binding, competition with immobilised ligand; 10 µM).
The remaining binding of `c1cnn2ncc(-c3ccnc(N4CCC45COC5)n3)c2c1` is reported as 100% (EIF2AK4 S808G; binding; 1 µM).
`CCC(=N\O)/C(C)=C/c1ccc(F)cc1` has a remaining binding of 70% (EIF2AK4 S808G C-terminal kinase domain; cell-free assay, competition with immobilised ligand; 1 µM).
With `CCN1CCN(Cc2ccc(C(=O)Nc3ccc(C)c(Oc4ccc5c(c4)CC(=O)N5)c3)cc2C(F)(F)F)CC1` the remaining binding was 100% (EIF2AK4 S808G C-terminal kinase domain; binding, competition with immobilised ligand; 1 µM).
The remaining binding of `O=C(c1ccc(Nc2ncc(Cl)c(-c3cc4ccccc4s3)n2)cc1)N1CCC(N2CCCC2)CC1` is reported as 0% (EIF2AK4 S808G C-terminal kinase domain; binding, competition with immobilised ligand; 1 µM).
The remaining binding of `O=C(NC[C@@H]1[C@H]2CN(C(=O)OCc3cc(C(F)(F)F)cc(C(F)(F)F)c3)C[C@@H]12)c1ccc2[nH]nnc2c1` is reported as 84% (EIF2AK4 S808G C-terminal kinase domain; cell-free assay, competition with immobilised ligand; 1 µM).
The remaining binding of `O=C(NCCCN1CCOCC1)c1ccc(Nc2ncc(Cl)c(-c3ccc(Cl)s3)n2)cc1` is reported as 0.35% (EIF2AK4 S808G C-terminal kinase domain; binding, competition with immobilised ligand; 1 µM).
`C=CC(=O)N1CCC(C(=O)NCC(=O)N2CCN(c3nc(-c4cnc(N)nc4C(F)F)nc(N4CCOCC4)n3)CC2)CC1` has a remaining binding of 100% (EIF2AK4 S808G C-terminal kinase domain; binding, competition with immobilised ligand; 1 µM).
The remaining binding of `COc1ccnn2ncc(-c3ccnc(N(C)C)n3)c12` is reported as 93% (EIF2AK4 S808G; binding; 1 µM).
With `O=C(NCCCN1CCOCC1)c1ccc(Nc2nccc(-c3cc4ccccc4s3)n2)cc1` the remaining binding was 15% (EIF2AK4 S808G C-terminal kinase domain; binding, competition with immobilised ligand; 1 µM).
The remaining binding of `CN(c1nccc(-c2cnn3ncccc23)n1)C1CC1` is reported as 69% (EIF2AK4 S808G; binding; 1 µM).
The remaining binding of `O=C(NCc1ncc(C(F)(F)F)cc1Cl)c1ccc2c(c1)C1(CCS(=O)(=O)CC1)[C@@H](C1CC1)N2S(=O)(=O)c1ccc(F)cc1` is reported as 100% (EIF2AK4 S808G C-terminal kinase domain; cell-free assay, competition with immobilised ligand; 1 µM).
With `C[C@@H]1CCN(c2nccc(-c3cnn4ncccc34)n2)C1` the remaining binding was 78% (EIF2AK4 S808G; binding; 1 µM).
With `CNC(=O)[C@@H]1CC[C@@H](n2c(-c3ccc4cnccc4c3)nc3ccc(C(=O)NCc4cccc(C(N)=O)c4)cc32)C1` the remaining binding was 82% (EIF2AK4 S808G C-terminal kinase domain; binding, competition with immobilised ligand; 1 µM).
